Source: ChEMBL document CHEMBL1134488, “Potent reversible inhibitors of the protein tyrosine phosphatase CD45” (J Med Chem, 2001)
pIC50: −log10 of the molar value. Where a SMILES comes first, the peptide text is derived from it. The star is where a group is joined. Phenanthrenequinone2carbonyl = O=C1C(=O)c2cc(C(=O)*)ccc2-c2ccccc21; 3Phenanthroyl(9,10-dioxo) = O=C1C(=O)c2ccc(C(=O)*)cc2-c2ccccc21; X1 = O=C1C(=O)c2cc(N*)ccc2-c2ccccc21

How the values were obtained:
[1] = biological target: T1, Receptor-type tyrosine-protein phosphatase C (Homo sapiens, UniProt P08575); experiment: In vitro inhibitory activity against the cytosolic portion of CD45 protein-tyrosine phosphatase using pNPP as the substrate
T1 sequence (P08575 whole entry): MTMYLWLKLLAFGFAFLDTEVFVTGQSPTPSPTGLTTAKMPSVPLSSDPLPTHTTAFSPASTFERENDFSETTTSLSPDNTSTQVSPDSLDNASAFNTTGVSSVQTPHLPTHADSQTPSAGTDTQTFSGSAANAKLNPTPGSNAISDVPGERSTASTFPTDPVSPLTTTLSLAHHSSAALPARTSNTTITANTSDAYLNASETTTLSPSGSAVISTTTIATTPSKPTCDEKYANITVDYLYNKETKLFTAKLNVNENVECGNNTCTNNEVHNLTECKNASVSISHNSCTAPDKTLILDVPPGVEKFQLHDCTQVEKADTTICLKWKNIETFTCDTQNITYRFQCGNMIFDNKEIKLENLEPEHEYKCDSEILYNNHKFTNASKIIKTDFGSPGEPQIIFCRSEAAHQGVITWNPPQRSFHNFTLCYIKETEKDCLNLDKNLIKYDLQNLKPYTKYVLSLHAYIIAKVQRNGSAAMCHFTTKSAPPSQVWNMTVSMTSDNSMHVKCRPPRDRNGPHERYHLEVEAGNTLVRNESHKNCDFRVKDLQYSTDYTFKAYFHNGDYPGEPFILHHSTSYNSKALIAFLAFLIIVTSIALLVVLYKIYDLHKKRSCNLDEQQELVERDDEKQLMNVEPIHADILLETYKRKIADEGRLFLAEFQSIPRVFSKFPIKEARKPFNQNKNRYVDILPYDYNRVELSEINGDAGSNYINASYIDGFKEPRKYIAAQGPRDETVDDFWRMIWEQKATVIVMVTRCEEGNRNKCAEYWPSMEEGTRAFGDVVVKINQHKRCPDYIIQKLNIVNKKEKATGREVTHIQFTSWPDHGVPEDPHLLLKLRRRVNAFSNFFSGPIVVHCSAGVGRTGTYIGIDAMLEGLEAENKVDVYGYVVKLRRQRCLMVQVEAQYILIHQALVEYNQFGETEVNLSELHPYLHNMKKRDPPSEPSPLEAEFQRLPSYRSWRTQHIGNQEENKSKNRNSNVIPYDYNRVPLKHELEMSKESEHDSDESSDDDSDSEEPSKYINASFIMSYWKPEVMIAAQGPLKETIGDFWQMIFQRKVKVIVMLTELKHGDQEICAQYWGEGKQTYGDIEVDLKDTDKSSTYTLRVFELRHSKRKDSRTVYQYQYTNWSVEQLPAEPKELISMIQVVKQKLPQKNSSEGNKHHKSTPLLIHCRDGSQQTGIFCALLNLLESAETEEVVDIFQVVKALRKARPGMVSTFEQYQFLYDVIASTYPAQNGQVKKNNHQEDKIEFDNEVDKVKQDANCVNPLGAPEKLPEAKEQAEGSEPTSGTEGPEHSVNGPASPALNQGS

T-cell [2] = experiment: In vitro inhibition of human T-cell proliferation; format: functional, cell-based
T-cell [3] = experiment: Cytotoxicity measured against human T-cells; format: functional
[4] = biological target: T2, Tyrosine-protein phosphatase non-receptor type 1 (Homo sapiens, UniProt P18031); experiment: Inhibitory concentration against PTP1B using lck as substrate
T2 sequence (P18031 whole entry): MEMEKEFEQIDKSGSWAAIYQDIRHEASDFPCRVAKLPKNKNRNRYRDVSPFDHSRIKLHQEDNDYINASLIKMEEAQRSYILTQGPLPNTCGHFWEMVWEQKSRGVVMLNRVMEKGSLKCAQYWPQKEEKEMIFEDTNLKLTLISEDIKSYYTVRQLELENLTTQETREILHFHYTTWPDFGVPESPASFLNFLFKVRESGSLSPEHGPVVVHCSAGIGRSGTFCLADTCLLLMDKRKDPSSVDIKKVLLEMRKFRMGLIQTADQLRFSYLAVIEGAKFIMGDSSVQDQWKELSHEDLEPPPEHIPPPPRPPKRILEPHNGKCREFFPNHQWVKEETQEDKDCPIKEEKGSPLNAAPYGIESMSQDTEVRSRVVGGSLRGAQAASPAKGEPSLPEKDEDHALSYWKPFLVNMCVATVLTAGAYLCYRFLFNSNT

[5] = biological target: T1, Receptor-type tyrosine-protein phosphatase C; experiment: Inhibitory concentration against CD45 protein-tyrosine phosphatase using lck-10 mer as substrate
Cathepsin S = Cathepsin S (Homo sapiens, UniProt P25774); experiment: Inhibitory concentration against Cathepsin S
Procedure, shortened: (§1)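 Cysteine protease assays. Peptide substrates were CBZ-L-lysine p-nitrophenyl ester, Z-Phe-Arg-NH-Mec and Z-Val-Val-Arg-NH-Mec. Values are means of experiments run in triplicate, given in µM.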

Cathepsin B = Cathepsin B (Homo sapiens, UniProt P07858); experiment: Inhibitory concentration against Cathepsin B; procedure, shortened: as §1
[6] = biological target: T3, Tyrosine-protein phosphatase non-receptor type 13 (Homo sapiens, UniProt Q12923); experiment: Inhibitory concentration against FAP-1 using lck-10 mer as substrate
[7] = biological target: T3, Tyrosine-protein phosphatase non-receptor type 13; experiment: Inhibitory concentration against FAP-1 pNPP
Procathepsin L = Procathepsin L (Homo sapiens, UniProt P07711); experiment: Inhibitory concentration against Cathepsin L; procedure, shortened: as §1
[8] = biological target: T1, Receptor-type tyrosine-protein phosphatase C; experiment: Inhibitory concentration against CD45 protein-tyrosine phosphatase pNPP

Procathepsin L, sequence (P07711 whole entry): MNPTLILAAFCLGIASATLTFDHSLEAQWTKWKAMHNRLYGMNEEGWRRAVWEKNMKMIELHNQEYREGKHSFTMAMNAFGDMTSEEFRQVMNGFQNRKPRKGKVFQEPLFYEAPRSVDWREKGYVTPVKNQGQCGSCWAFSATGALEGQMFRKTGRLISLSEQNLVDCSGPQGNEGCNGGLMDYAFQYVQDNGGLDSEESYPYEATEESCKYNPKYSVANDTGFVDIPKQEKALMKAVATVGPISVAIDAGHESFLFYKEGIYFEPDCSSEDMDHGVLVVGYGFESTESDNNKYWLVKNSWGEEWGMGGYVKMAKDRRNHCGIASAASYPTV
T3 sequence (Q12923 whole entry): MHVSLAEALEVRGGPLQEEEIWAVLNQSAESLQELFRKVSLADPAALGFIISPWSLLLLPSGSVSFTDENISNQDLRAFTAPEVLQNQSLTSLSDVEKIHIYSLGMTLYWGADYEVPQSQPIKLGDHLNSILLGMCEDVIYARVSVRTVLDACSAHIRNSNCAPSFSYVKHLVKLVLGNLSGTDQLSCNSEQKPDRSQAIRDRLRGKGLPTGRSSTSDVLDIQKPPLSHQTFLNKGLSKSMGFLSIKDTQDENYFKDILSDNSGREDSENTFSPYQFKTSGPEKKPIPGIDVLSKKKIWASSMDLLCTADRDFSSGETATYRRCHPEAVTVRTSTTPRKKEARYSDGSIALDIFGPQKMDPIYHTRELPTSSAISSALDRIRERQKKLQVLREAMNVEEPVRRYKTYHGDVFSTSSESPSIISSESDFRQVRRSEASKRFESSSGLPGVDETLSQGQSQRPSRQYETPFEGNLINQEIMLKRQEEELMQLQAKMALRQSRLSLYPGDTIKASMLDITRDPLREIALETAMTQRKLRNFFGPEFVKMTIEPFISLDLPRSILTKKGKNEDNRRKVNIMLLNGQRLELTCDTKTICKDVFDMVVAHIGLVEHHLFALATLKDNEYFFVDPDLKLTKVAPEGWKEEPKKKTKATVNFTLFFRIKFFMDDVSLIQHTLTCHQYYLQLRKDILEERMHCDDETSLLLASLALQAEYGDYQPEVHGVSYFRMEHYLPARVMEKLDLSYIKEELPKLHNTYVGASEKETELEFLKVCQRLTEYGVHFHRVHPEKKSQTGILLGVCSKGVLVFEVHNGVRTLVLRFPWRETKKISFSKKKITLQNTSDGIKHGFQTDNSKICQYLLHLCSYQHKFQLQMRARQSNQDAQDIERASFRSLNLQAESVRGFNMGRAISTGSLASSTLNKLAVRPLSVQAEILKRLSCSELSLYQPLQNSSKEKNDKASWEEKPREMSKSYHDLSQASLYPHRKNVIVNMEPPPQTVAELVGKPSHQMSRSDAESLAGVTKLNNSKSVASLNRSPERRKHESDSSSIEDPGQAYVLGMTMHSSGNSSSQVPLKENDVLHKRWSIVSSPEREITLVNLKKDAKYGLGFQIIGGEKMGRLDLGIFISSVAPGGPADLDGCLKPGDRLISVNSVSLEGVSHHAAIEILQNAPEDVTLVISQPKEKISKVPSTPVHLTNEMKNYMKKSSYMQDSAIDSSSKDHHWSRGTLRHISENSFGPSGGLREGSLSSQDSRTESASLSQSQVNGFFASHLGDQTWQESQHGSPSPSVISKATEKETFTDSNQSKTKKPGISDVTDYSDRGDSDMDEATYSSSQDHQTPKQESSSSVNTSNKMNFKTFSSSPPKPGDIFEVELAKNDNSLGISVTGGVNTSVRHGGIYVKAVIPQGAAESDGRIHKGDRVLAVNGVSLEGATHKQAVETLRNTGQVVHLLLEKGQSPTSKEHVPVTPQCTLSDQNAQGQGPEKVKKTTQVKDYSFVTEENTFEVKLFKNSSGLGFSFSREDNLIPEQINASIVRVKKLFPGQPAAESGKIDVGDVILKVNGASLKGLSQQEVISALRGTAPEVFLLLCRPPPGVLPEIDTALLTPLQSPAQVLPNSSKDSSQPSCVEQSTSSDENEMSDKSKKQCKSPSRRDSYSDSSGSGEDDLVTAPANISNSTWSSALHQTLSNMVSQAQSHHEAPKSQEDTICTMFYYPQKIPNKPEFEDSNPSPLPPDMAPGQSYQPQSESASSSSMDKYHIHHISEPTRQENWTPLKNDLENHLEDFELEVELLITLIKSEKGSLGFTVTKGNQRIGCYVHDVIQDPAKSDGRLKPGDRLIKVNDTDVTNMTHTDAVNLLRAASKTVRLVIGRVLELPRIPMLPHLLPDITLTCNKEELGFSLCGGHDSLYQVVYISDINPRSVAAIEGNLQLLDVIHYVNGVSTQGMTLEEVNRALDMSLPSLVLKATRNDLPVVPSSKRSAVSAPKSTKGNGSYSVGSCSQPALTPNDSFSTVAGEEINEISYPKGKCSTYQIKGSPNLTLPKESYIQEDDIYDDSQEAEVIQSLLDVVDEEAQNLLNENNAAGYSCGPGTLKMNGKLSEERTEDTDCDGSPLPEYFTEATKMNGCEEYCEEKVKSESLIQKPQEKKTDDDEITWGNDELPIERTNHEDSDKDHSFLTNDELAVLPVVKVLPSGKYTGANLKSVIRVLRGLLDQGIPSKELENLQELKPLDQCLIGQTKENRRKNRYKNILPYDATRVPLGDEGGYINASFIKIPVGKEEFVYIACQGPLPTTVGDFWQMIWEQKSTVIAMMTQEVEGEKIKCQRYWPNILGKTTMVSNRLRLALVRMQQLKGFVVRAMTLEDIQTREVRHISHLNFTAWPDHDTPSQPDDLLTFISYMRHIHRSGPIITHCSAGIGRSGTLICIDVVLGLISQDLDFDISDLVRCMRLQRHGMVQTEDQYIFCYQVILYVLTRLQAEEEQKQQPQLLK
Cathepsin S, sequence (P25774 whole entry): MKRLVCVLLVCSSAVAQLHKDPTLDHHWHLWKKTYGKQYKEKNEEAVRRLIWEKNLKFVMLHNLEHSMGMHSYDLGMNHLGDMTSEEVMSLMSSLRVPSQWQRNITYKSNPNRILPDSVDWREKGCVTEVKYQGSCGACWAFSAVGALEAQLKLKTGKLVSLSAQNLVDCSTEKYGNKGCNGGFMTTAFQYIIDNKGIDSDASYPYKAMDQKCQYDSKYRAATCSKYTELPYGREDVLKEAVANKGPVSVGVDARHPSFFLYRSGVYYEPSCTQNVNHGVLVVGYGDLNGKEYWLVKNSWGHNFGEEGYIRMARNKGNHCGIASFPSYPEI

| Compound | pIC50 [1] | pIC50 (T-cell [2]) | CC50 (T-cell [3]) | pIC50 [4] | further results |
| --- | --- | --- | --- | --- | --- |
| O=C1C=C(NCCCN2CCCCC2)c2ccccc2C1=O | < 4.52 | – | – | – | – |
| O=C1C(=O)c2cc(NC(=O)c3c(Cl)cc(Cl)cc3Cl)ccc2-c2ccccc21 | 5.27 | 5.89 | 12 µM | – | – |
| COC(=O)CCCCCCC(=O)Nc1ccc2c(c1)-c1ccccc1C(=O)C2=O | 6.15 | 5.89 | 28 µM | – | – |
| O=C1C(=O)c2cc(-c3cc4ccccc4o3)ccc2-c2ccccc21 | – | – | 3.6 µM | 4.72 | pIC50 [5]: < 4.52 |
| O=C1C=C(Nc2ccccc2)c2ccccc2C1=O | < 4.52 | – | – | – | – |
| O=C(O)CC/N=C1\C=C(O)C(=O)c2ccccc21 | < 4.52 | – | – | – | – |
| O=C1C(=O)c2cccc([N+](=O)[O-])c2-c2ccc([N+](=O)[O-])cc21 | < 4.52 | < 4.52 | > 30 µM | – | – |
| O=C1C(=O)c2cc(-c3ccccc3F)ccc2-c2ccccc21 | 6.10 | – | 8.4 µM | 4.74 | pIC50 [5]: < 4.52 |
| O=C1C(=O)c2ccoc2-c2ccccc21 | – | – | 3.5 µM | < 4.52 | – |
| CC(C)(C)OC(=O)CNC(=O)c1ccc2c(c1)C(=O)C(=O)c1ccccc1-2 | – | 6.40 | 10 µM | < 4.52 | – |
| COC(=O)CCCCCCC(=O)Nc1ccc2c(c1)C(=O)C(=O)c1ccccc1-2 | – | – | 14 µM | – | pIC50 (Cathepsin S): < 5.00; pIC50 (Cathepsin B): < 5.00; pIC50 [6]: < 4.52; pIC50 [7]: 5.00; pIC50 (Procathepsin L): < 5.00 |
| O=C1C(=O)c2cccnc2-c2ccccc21 | – | 6.70 | 2.4 µM | < 4.52 | pIC50 (Cathepsin S): 6.40; pIC50 [5]: 5.51; pIC50 (Cathepsin B): < 5.00; pIC50 [6]: < 4.52; pIC50 [7]: 4.85; pIC50 (Procathepsin L): 6.22; pIC50 [8]: 5.85 |
| CCCC(=O)Nc1ccc2c(c1)-c1ccccc1C(=O)C2=O | 6.10 | 6.10 | 9.1 µM | < 4.52 | pIC50 [5]: 5.28 |
| O=C(Nc1ccc2c(c1)C(=O)C(=O)c1ccccc1-2)c1ccccc1F | – | 5.51 | 20 µM | 4.74 | pIC50 (Cathepsin S): 5.05; pIC50 [5]: 4.96; pIC50 (Cathepsin B): < 5.00; pIC50 [6]: 4.70; pIC50 [7]: 6.22; pIC50 (Procathepsin L): 6.40; pIC50 [8]: 6.22 |
| COc1ccccc1-c1ccc2c(c1)C(=O)C(=O)c1ccccc1-2 | – | – | 9.5 µM | 4.80 | pIC50 [5]: < 4.52 |
| CC(C)(C)C(=O)Nc1ccc2c(c1)C(=O)C(=O)c1ccccc1-2 | – | – | 3.5 µM | < 4.52 | pIC50 (Cathepsin S): 6.40; pIC50 [5]: 5.42; pIC50 (Cathepsin B): < 5.00; pIC50 [6]: < 4.52; pIC50 [7]: 5.15; pIC50 (Procathepsin L): 6.30 |
| O=C(Nc1ccc2c(c1)-c1ccccc1C(=O)C2=O)c1ccccc1F | 5.92 | 5.54 | 15 µM | < 4.52 | pIC50 [5]: 5.24 |
| CC(=O)NC(CCC(N)=O)C(=O)N[C@@H](CC(=O)Nc1ccc2c(c1)C(=O)C(=O)c1ccccc1-2)C(=O)O (stereo not given in full) | 5.96 | < 4.52 | – | – | – |

| Compound | pIC50 [1] | pIC50 (T-cell [2]) | CC50 (T-cell [3]) | pIC50 [4] | further results |
| --- | --- | --- | --- | --- | --- |
| COC(=O)CCC(=O)Nc1cccc2c1C(=O)C(=O)c1ccccc1-2 | – | 6.30 | 9 µM | – | pIC50 (Cathepsin B): < 5.00; pIC50 [6]: < 4.52; pIC50 [7]: 5.36 |
| COC(=O)CCC(=O)Nc1ccc2c(c1)C(=O)C(=O)c1cc(NC(=O)CCC(=O)OC)ccc1-2 | – | – | 7 µM | – | pIC50 (Cathepsin S): < 5.00; pIC50 [5]: 5.54; pIC50 (Cathepsin B): < 5.00; pIC50 [6]: < 4.52; pIC50 [7]: 4.92; pIC50 (Procathepsin L): 5.27 |
| O=C1C(=O)c2cc(Br)ccc2-c2ccccc21 | 6.40 | 6.22 | 5 µM | – | – |
| O=C(COCc1ccccc1)Nc1ccc2c(c1)C(=O)C(=O)c1ccccc1-2 | – | 6.00 | 14 µM | 4.74 | – |
| CC(C)(C)OC(=O)CNC(=O)c1ccc2c(c1)-c1ccccc1C(=O)C2=O | 6.22 | 6.49 | 3.2 µM | – | – |
| CC(=O)N[C@@H](CCC(=O)O)C(=O)NCC(=O)N[C@@H](CCC(N)=O)C(=O)N[C@@H](CC(=O)Nc1ccc2c(c1)C(=O)C(=O)c1ccccc1-2)C(=O)O (Ac-EGQD(X1)-OH) | 5.82 | < 4.52 | – | – | – |
| N=C(N)NCCC[C@H](NC(=O)c1ccc2c(c1)C(=O)C(=O)c1ccccc1-2)C(=O)N[C@@H](CCC(=O)O)C(=O)N1CCC[C@H]1C(=O)N[C@@H](CCCNC(=N)N)C(=O)N[C@@H](CCC(=O)O)C(=O)O (Phenanthrenequinone2carbonyl-REPRE-OH) | 6.05 | 4.70 | > 30 µM | – | – |
| NC(=O)CC[C@H](NC(=O)[C@@H]1CCCN1C(=O)[C@H](CCC(=O)O)NC(=O)CNC(=O)c1ccc2c(c1)-c1ccccc1C(=O)C2=O)C(=O)N1CCC[C@H]1C(=O)O ({3Phenanthroyl(9,10-dioxo)}-GEPQP-OH) | – | < 4.52 | > 30 µM | – | – |
| NC(=O)CC[C@H](NC(=O)CNC(=O)c1ccc2c(c1)-c1ccccc1C(=O)C2=O)C(=O)NCC(=O)N[C@@H](CCC(=O)O)C(=O)N1CCC[C@H]1C(=O)O ({3Phenanthroyl(9,10-dioxo)}-GQGEP-OH) | – | < 4.52 | > 30 µM | – | – |
| NC(=O)CC[C@H](NC(=O)CNC(=O)c1ccc2c(c1)-c1ccccc1C(=O)C2=O)C(=O)NCC(=O)N[C@@H](CCC(N)=O)C(=O)N1CCC[C@H]1C(=O)O ({3Phenanthroyl(9,10-dioxo)}-GQGQP-OH) | – | 4.70 | > 30 µM | – | – |
| NC(=O)CC[C@H](NC(=O)[C@@H]1CCCN1C(=O)[C@H](CCC(N)=O)NC(=O)CNC(=O)c1ccc2c(c1)-c1ccccc1C(=O)C2=O)C(=O)N1CCC[C@H]1C(=O)O ({3Phenanthroyl(9,10-dioxo)}-GQPQP-OH) | – | < 4.52 | > 30 µM | – | – |
| NC(=O)CC[C@H](NC(=O)c1ccc2c(c1)-c1ccccc1C(=O)C2=O)C(=O)N[C@@H](CCC(=O)O)C(=O)NCC(=O)N[C@@H](CCC(N)=O)C(=O)N1CCC[C@H]1C(=O)O ({3Phenanthroyl(9,10-dioxo)}-QEGQP-OH) | – | 4.80 | > 30 µM | – | – |
| NC(=O)CC[C@H](NC(=O)c1ccc2c(c1)-c1ccccc1C(=O)C2=O)C(=O)N[C@@H](CCC(=O)O)C(=O)N1CCC[C@H]1C(=O)N[C@@H](CCC(N)=O)C(=O)N1CCC[C@H]1C(=O)O ({3Phenanthroyl(9,10-dioxo)}-QEPQP-OH) | – | 5.30 | > 30 µM | – | – |
| NC(=O)CC[C@H](NC(=O)c1ccc2c(c1)-c1ccccc1C(=O)C2=O)C(=O)N[C@@H](CCC(N)=O)C(=O)NCC(=O)N[C@@H](CCC(N)=O)C(=O)N1CCC[C@H]1C(=O)O ({3Phenanthroyl(9,10-dioxo)}-QQGQP-OH) | – | 4.84 | > 30 µM | – | – |
| NC(=O)CC[C@H](NC(=O)c1ccc2c(c1)-c1ccccc1C(=O)C2=O)C(=O)N[C@@H](CCC(N)=O)C(=O)N1CCC[C@H]1C(=O)N[C@@H](CCC(N)=O)C(=O)N1CCC[C@H]1C(=O)O ({3Phenanthroyl(9,10-dioxo)}-QQPQP-OH) | – | < 4.52 | > 30 µM | – | – |
| O=C1C=Cc2ccccc2C1=O [1,2-NAPHTHOQUINONE] | – | 5.15 | > 30 µM | – | – |
| O=C1C(=O)c2ccccc2-c2ccccc21 [9,10-PHENANTHRENEQUINONE] | – | 6.52 | 1.3 µM | < 4.52 | – |
